Assay results: ChEMBL document CHEMBL1122415, “Folate antagonists. 20. Synthesis and antitumor and antimalarial properties of trimetrexate and related 6-[(phenylamino)methyl]-2,4-quinazolinediamines” (1983)
“And” between values parts separate entries of the source, which are not always exact repeats. Equal entries are not always repeated.

How the values were obtained:
[1] = tested on: Plasmodium berghei; assay: Antimalarial effect against trophozoite-induced Plasmodium berghei in mice (Mus musculus) at 80 mg/kg subcutaneous dose; assay type: functional
[2] = tested on: Mus musculus; assay: Antimalarial effect against trophozoite-induced Plasmodium berghei in mice (Mus musculus) after subcutaneous administration dose of 1.25 mg/kg; assay type: functional
[3] = tested on: L1210; assay: Molar concentration required to reduce the number of L1210 cells by 50% after incubation for 2 days; assay type: functional, Mus musculus; conditions: read-out: ID50 (the source's name)
Method in brief: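 L1210 leukemia cells in tissue culture exposed to drug for 2 days. ID50 is the molar concentration that reduces L1210 cell number by 50%. Mithramycin is the reference drug.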

[4] = tested on: Plasmodium berghei; assay: Antimalarial effect against trophozoite-induced Plasmodium berghei in mice (Mus musculus) at 5 mg/kg subcutaneous dose; assay type: functional
[5] = tested on: Plasmodium berghei; assay: Antimalarial effect against trophozoite-induced Plasmodium berghei in mice (Mus musculus) at 20 mg/kg subcutaneous dose; assay type: functional
[6] = organism: Mus musculus; assay: Daily dose required for 90% parasitaemia in trophozoite induced Plasmodium berghei in 21 mice; assay type: functional
Method in brief: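 Oral suppressive test in mice against a normal drug-sensitive P. berghei strain. Drug given continuously in the diet for six consecutive days, with doses as free base equivalent. SD90 is the daily dose (mg/kg) giving 90% suppression of parasitemia versus control mice, estimated graphically on semilog paper.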

[7] = tested on: Plasmodium berghei; assay: Antimalarial effect against trophozoite-induced Plasmodium berghei in mice (Mus musculus) at 40 mg/kg subcutaneous dose; assay type: functional
[8] = tested on: Mus musculus; assay: Antimalarial effect against trophozoite-induced Plasmodium berghei in mice (Mus musculus) after subcutaneous administration dose of 2.5 mg/kg; assay type: functional
[9] = tested on: Mus musculus; assay: Antimalarial effect against trophozoite-induced Plasmodium berghei in mice (Mus musculus) after subcutaneous administration dose of 20 mg/kg; 2 survived after 60 days of postinfection; assay type: functional
[10] = tested on: Plasmodium berghei; assay: Antimalarial effect against trophozoite-induced Plasmodium berghei in mice (Mus musculus) after subcutaneous dose of 10 mg/kg; assay type: functional
[11] = tested on: Mus musculus; assay: Antimalarial effect against trophozoite-induced Plasmodium berghei in mice (Mus musculus) after subcutaneous administration dose of 80 mg/kg; 1 survived after 60 days of postinfection; assay type: functional; conditions: 80 mg/kg
[12] = tested on: Plasmodium berghei; assay: Antimalarial effect against trophozoite-induced Plasmodium berghei in mice (Mus musculus) after subcutaneous dose of 160 mg/kg; assay type: functional
[13] = tested on: Plasmodium berghei; assay: Antimalarial effect against trophozoite-induced Plasmodium berghei in mice (Mus musculus) at 320 mg/kg subcutaneous dose; assay type: functional
[14] = tested on: Mus musculus; assay: Antimalarial effect against trophozoite-induced Plasmodium berghei in mice (Mus musculus) after subcutaneous administration dose of 320 mg/kg; 3 survived after 60 days of postinfection; assay type: functional
[15] = tested on: Mus musculus; assay: Antimalarial effect against trophozoite-induced Plasmodium berghei in mice (Mus musculus) after subcutaneous administration dose of 640 mg/kg; assay type: functional
[16] = tested on: Mus musculus; assay: Antimalarial effect against trophozoite-induced Plasmodium berghei in mice (Mus musculus) after subcutaneous after 60 days; assay type: functional
[17] = tested on: Mus musculus; assay: Antimalarial effect against trophozoite-induced Plasmodium berghei in mice (Mus musculus) after subcutaneous administration dose of 40 mg/kg; 1 survival after 60 days; assay type: functional
[18] = tested on: Mus musculus; assay: Antimalarial effect against trophozoite-induced Plasmodium berghei in mice (Mus musculus) after subcutaneous administration dose of 40 mg/kg; 3 survived after 60 days of post infection; assay type: functional
[19] = tested on: Mus musculus; assay: Antimalarial effect against trophozoite-induced Plasmodium berghei in mice (Mus musculus) after subcutaneous administration dose of 160 mg/kg; 3 survived after 60 days of postinfection; assay type: functional

| SMILES | Delta MST ([1]; 80 mg/kg) | IC50 ([3]; Mus musculus, L1210, 48 h) [nM] | IC50 [3] [nM] | Delta MST ([5]; 20 mg/kg) | SD90 [6] [mg/kg/day] | Delta MST ([7]; 40 mg/kg) | Delta MST [5] [days] | Delta MST [7] [days] | Delta MST [10] [days] | other results |
| --- | --- | --- | --- | --- | --- | --- | --- | --- | --- | --- |
| CC(=O)O.Cc1c(CNc2cccc(Br)c2)ccc2nc(N)nc(N)c12.O | 21.8 days and 9.2 days | 4.4 | 3.7 | 12.6 days and 11.2 days and 7.7 days | 0.2 | 9.3 days and 11.2 days | – | – | – | Delta MST [2]: 0.5 days; Delta MST [4]: 7.7 days |
| CC(=O)O.Cc1c(CNc2ccc(Cl)c(Cl)c2)ccc2nc(N)nc(N)c12 | – | 8.4 | 4.3 | – | 0.33 | – | 15.9 | 29.8 | – | Delta MST ([8]; 2.5 mg/kg): 7.2 days and 4 days; Delta MST [4]: 8.6 days; Delta MST [9]: 15.8 days |
| Nc1nc(N)c2cc(CN(N=O)c3ccc(Cl)c(C(F)(F)F)c3)ccc2n1 | – | – | – | 5.1 days and 5.3 days | – | 10.9 days and 11.1 days | – | – | 1.3 | Delta MST [11]: 14.9 days and 15.2 days |
| CC(=O)O.Nc1nc(N)c2cc(CN(N=O)c3ccc(Cl)c4ccccc34)ccc2n1 | 5.7 days and 5.9 days | 130 | 170 | 0.7 days and 0.5 days | – | 2.9 days and 2.7 days | – | – | 0.3 | Delta MST ([12]; 160 mg/kg): 12.9 days and 13.1 days; Delta MST ([13]; 320 mg/kg): 14.7 days and 14.9 days |
| CC(=O)O.Nc1nc(N)c2cc(CNc3cccc(Br)c3)ccc2n1 | 8.8 days and 10.2 days and 3.6 days | 86 | 71 | 1.5 days and 1.8 days | 9 | – | – | 3.1 | 0.4 | Delta MST [12]: 9.2 days; Delta MST ([13]; 320 mg/kg): 9.2 days and 9.8 days; Delta MST [14]: 9.2 days |
| Nc1nc(N)c2cc(CN(C=O)c3ccc(Cl)c(C(F)(F)F)c3)ccc2n1 | – | – | – | – | – | 1.5 days and 1.7 days | 0.3 | – | 0.3 | Delta MST [15]: 9.9 days; Delta MST ([12]; 160 mg/kg): 7.5 days and 6.3 days; Delta MST ([13]; 320 mg/kg): 12.5 days and 12.3 days |
| CC(=O)N(Cc1ccc2nc(N)nc(N)c2c1)c1ccc(Cl)c(Cl)c1 | 8.3 days and 3.7 days and 4.1 days | 300 | 190 | – | >15.1 | – | 1.3 | 3.7 | 0.9 | – |
| CC1(C)N=C(N)N=C(N)N1c1ccc(Cl)cc1.Cl [CHLORCYCLOGUANIL HYDROCHLORIDE] | – | – | – | – | – | – | 7.9 | – | 4.9 | Delta MST [16]: 21.6 days; Delta MST [17]: 13.4 days |
| CC(=O)O.Nc1nc(N)c2cc(CNc3ccc(Cl)cc3)ccc2n1.O.O | 6.9 days and 5.1 days | 27 | 35 | – | 1.9 | – | 5.1 | 6.9 | – | Delta MST [12]: 9.9 days |
| Nc1nc(N)c2c(Cl)c(CN(C=O)c3ccc(Cl)c(Cl)c3)ccc2n1 | – | – | – | 21.9 days and 21.6 days | – | – | – | 21.9 | 7.9 | Delta MST [1]: 24.4 days; Delta MST [18]: 23.9 days; Delta MST ([8]; 2.5 mg/kg): 4.1 days and 3.1 days |
| Nc1nc(N)c2cc(NCc3ccc(Cl)c(Cl)c3)ccc2n1 | 13.1 days and 7.3 days | – | – | – | 8.5 | 7.1 days and 2.7 days | – | – | – | Delta MST [12]: 9.9 days; Delta MST [19]: 9.9 days |
| CC(=O)O.COc1cc(NCc2ccc3nc(N)nc(N)c3c2)cc(OC)c1OC.O | – | 57 | 87 | – | 62 | 0.7 days and 0.3 days | 0.7 | – | 0.3 | Delta MST ([12]; 160 mg/kg): 4.9 days and 4.5 days; Delta MST [13]: 7.9 days |
| CC(=O)O.Cc1c(CNc2ccc(Cl)cc2)ccc2nc(N)nc(N)c12 | – | 1.9 | – | – | 0.088 | – | 20.9 | – | – | Delta MST ([10]; 10 mg/kg): 19.8 days and 25.9 days and 8.8 days; Delta MST [8]: 0.7 days; Delta MST [4]: 8.7 days |
